Test results reported in ChEMBL document CHEMBL1140904, “Synthesis and analysis of novel glycerolipids for the treatment of metabolic syndrome” (J Med Chem, 2009).

What was measured:
Rattus norvegicus [1] = assay: Effect on fatty acid composition in Wistar rat assessed as change in plasma saturated fatty acid level at dose equivalent to 250 umol of tetradecylthioacetic acid, po after 6 days; type: functional
Rattus norvegicus [2] = assay: Decrease in plasma triacylglycerol level in po dosed Wistar rat after 6 days; type: functional, organism-based
Method in brief: (§1)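 Male Wistar rats (170-210 g), housed in pairs with chow and water, were gavaged once daily for 6 days with test lipid in 0.5% (w/v) carboxymethylcellulose at 85 or 250 µmol TTA-equivalent per animal. Controls received palmitic acid in CMC. Plasma triacylglycerol and cholesterol were measured with an enzymatic kit, and liver levels were also determined. Values are mean ± SD, n=5 rats.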

Rattus norvegicus [3] = assay: Effect on fatty acid composition in Wistar rat assessed as change in plasma 18;2, n-6 level at dose equivalent to 85 umol of tetradecylthioacetic acid, po after 6 days; type: functional
Rattus norvegicus [4] = assay: Effect on fatty acid composition in Wistar rat assessed as change in plasma LCPUFA, n-6 level at dose equivalent to 250 umol of tetradecylthioacetic acid, po after 6 days; type: functional
Rattus norvegicus [5] = assay: Effect on fatty acid composition in Wistar rat assessed as change in liver saturated fatty acid level at dose equivalent to 85 umol of tetradecylthioacetic acid, po after 6 days; type: functional
Method in brief: (§2)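 Male Wistar rats were gavaged once daily for 6 days with compound in 0.5% CMC at 85 or 250 µmol TTA-equivalent per animal. Controls received palmitic acid. Liver was homogenized in 0.25 M sucrose/10 mM HEPES pH 7.4/1 mM EDTA at 0-4 °C. Lipids were extracted with chloroform:methanol 2:1 and spiked with 21:0 internal standard. Fatty acids were BF3-methanol transesterified and quantified as wt%. Values are mean ± SD, n=5.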

Rattus norvegicus [6] = assay: Plasma concentration in Wistar rat assessed as tetradecylthioacetic acid at dose equivalent to 250 umol of tetradecylthioacetic acid, po after 6 days; type: ADME, organism-based; conditions: in vivo, 144 h
Rattus norvegicus [7] = assay: Effect on fatty acid composition in Wistar rat assessed as change in plasma saturated fatty acid level at dose equivalent to 85 umol of tetradecylthioacetic acid, po after 6 days; type: functional
Rattus norvegicus [8] = assay: Effect on fatty acid composition in Wistar rat assessed as change in liver 18;2, n-6 level at dose equivalent to 85 umol of tetradecylthioacetic acid, po after 6 days; type: functional; method in brief: as §2
Rattus norvegicus [9] = assay: Effect on fatty acid composition in Wistar rat assessed as change in plasma PUFA level at dose equivalent to 85 umol of tetradecylthioacetic acid, po after 6 days; type: functional
Rattus norvegicus [10] = assay: Plasma concentration in Wistar rat assessed as tetradecylthioacetic acid at dose equivalent to 85 umol of tetradecylthioacetic acid, po after 6 days; type: ADME, organism-based; conditions: in vivo, 144 h
Rattus norvegicus [11] = assay: Effect on fatty acid composition in Wistar rat assessed as change in plasma LCn-6/18:2 level at dose equivalent to 250 umol of tetradecylthioacetic acid, po after 6 days; type: functional
Rattus norvegicus [12] = assay: Effect on fatty acid composition in Wistar rat assessed as change in liver LCn-6/18:2 level at dose equivalent to 250 umol of tetradecylthioacetic acid, po after 6 days; type: functional; method in brief: as §2
Rattus norvegicus [13] = assay: Increase in [1-14C]palmitoyl-CoA oxidation in po dosed Wistar rat liver homogenate after 6 days; type: functional, organism-based
Method in brief: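 Rats were dosed by gastric intubation for 6 days with 85 or 250 µmol TTA-equivalent in 0.5% CMC, with palmitic acid controls. Liver was homogenized in 0.25 M sucrose, 10 mM HEPES pH 7.4, 1 mM EDTA at 0-4 °C. Palmitoyl-CoA oxidation was read as acid-soluble products from [1-14C]-palmitoyl-CoA in the postnuclear fraction. Mean ± SD, n=5.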

Rattus norvegicus [14] = assay: Effect on fatty acid composition in Wistar rat assessed as change in liver PUFA level at dose equivalent to 85 umol of tetradecylthioacetic acid, po after 6 days; type: functional; method in brief: as §2
Rattus norvegicus [15] = assay: Effect on fatty acid composition in Wistar rat assessed as change in liver LCPUFA, n-6 level at dose equivalent to 85 umol of tetradecylthioacetic acid, po after 6 days; type: functional; method in brief: as §2
Rattus norvegicus [16] = assay: Effect on fatty acid composition in Wistar rat assessed as change in liver MUFA level at dose equivalent to 85 umol of tetradecylthioacetic acid, po after 6 days; type: functional; method in brief: as §2
Rattus norvegicus [17] = assay: Effect on fatty acid composition in Wistar rat assessed as change in liver MUFA level at dose equivalent to 250 umol of tetradecylthioacetic acid, po after 6 days; type: functional; method in brief: as §2
Rattus norvegicus [18] = assay: Effect on fatty acid composition in Wistar rat assessed as change in plasma LCn-6/18:2 level at dose equivalent to 85 umol of tetradecylthioacetic acid, po after 6 days; type: functional
Rattus norvegicus [19] = assay: Effect on fatty acid composition in Wistar rat assessed as change in liver saturated fatty acid level at dose equivalent to 250 umol of tetradecylthioacetic acid, po after 6 days; type: functional; method in brief: as §2
Rattus norvegicus [20] = assay: Induction of PPAR-alpha-regulated HMG-CoA synthase activity in po dosed Wistar rat after 6 days; type: functional, organism-based
Method in brief: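 Wistar rats were gavaged daily for 6 days at 85 or 250 µmol TTA-equivalent in 0.5% CMC, with palmitic acid controls. HMG-CoA synthase activity was assayed in the liver postnuclear fraction by the Clinkenbeard method. Mean ± SD, 5 rats/group.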

Rattus norvegicus [21] = assay: Effect on fatty acid composition in Wistar rat assessed as change in plasma LCPUFA, n-6 level at dose equivalent to 85 umol of tetradecylthioacetic acid, po after 6 days; type: functional
Rattus norvegicus [22] = assay: Induction of PPAR-alpha-regulated fatty acyl-CoA oxidase activity in po dosed Wistar rat after 6 days; type: functional, organism-based
Method in brief: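 Rats were dosed by gastric intubation for 6 days at 85 or 250 µmol TTA-equivalent in 0.5% CMC, with palmitic acid controls. Fatty acyl-CoA oxidase was measured in the liver postnuclear fraction by a coupled assay, following H2O2 production as the rise in dichlorofluorescein absorbance with palmitoyl-CoA. Mean ± SD, n=5.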

Rattus norvegicus [23] = assay: Effect on fatty acid composition in Wistar rat assessed as change in liver PUFA level at dose equivalent to 250 umol of tetradecylthioacetic acid, po after 6 days; type: functional; method in brief: as §2
Rattus norvegicus [24] = assay: Effect on fatty acid composition in Wistar rat assessed as change in plasma 18;2, n-6 level at dose equivalent to 250 umol of tetradecylthioacetic acid, po after 6 days; type: functional
Rattus norvegicus [25] = assay: Decrease in plasma cholesterol level in po dosed Wistar rat after 6 days; type: functional, organism-based; method in brief: as §1
Rattus norvegicus [26] = assay: Effect on fatty acid composition in Wistar rat assessed as change in liver LCn-6/18:2 level at dose equivalent to 85 umol of tetradecylthioacetic acid, po after 6 days; type: functional; method in brief: as §2
Rattus norvegicus [27] = assay: Effect on fatty acid composition in Wistar rat assessed as change in plasma PUFA level at dose equivalent to 250 umol of tetradecylthioacetic acid, po after 6 days; type: functional
Rattus norvegicus [28] = assay: Effect on fatty acid composition in Wistar rat assessed as change in liver 18;2, n-6 level at dose equivalent to 250 umol of tetradecylthioacetic acid, po after 6 days; type: functional; method in brief: as §2
Rattus norvegicus [29] = assay: Effect on fatty acid composition in Wistar rat assessed as change in liver LCPUFA, n-6 level at dose equivalent to 250 umol of tetradecylthioacetic acid, po after 6 days; type: functional; method in brief: as §2
Rattus norvegicus [30] = assay: Effect on fatty acid composition in Wistar rat assessed as change in plasma MUFA level at dose equivalent to 85 umol of tetradecylthioacetic acid, po after 6 days; type: functional
Rattus norvegicus [31] = assay: Induction of PPAR-alpha-regulated CPT2 activity in po dosed Wistar rat after 6 days; type: functional, organism-based
Method in brief: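 Wistar rats were dosed orally for 6 days (85 or 250 µmol TTA-equivalent in 0.5% CMC; palmitic acid controls). CPT-II activity was measured in the liver mitochondrial fraction, prepared from sucrose/HEPES pH 7.4/EDTA homogenate at 0-4 °C. Means ± SD from 5 rats per group.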

Liver = assay: Drug concentration in Wistar rat liver assessed as tetradecylthioacetic acid at dose equivalent to 85 umol of tetradecylthioacetic acid, po after 6 days; type: ADME, organism-based; conditions: in vivo, 144 h; method in brief: as §2
Rattus norvegicus [32] = assay: Effect on fatty acid composition in Wistar rat assessed as change in plasma MUFA level at dose equivalent to 250 umol of tetradecylthioacetic acid, po after 6 days; type: functional

With `CCCCCCCCCCCCCCSCC(=O)OCC(COC(=O)CSCCCCCCCCCCCCCC)OC(=O)CSCCCCCCCCCCCCCC` [TRITETRADECYLTHIOACETYL GLYCEROL] the Activity (Rattus norvegicus [1]) was 34.67%, the Activity (Rattus norvegicus [2]) was “Dose-dependent effect” and the Activity (Rattus norvegicus [3]) was 19.73%. The Activity (Rattus norvegicus [4]) was 22.24%, the Activity (Rattus norvegicus [5]) was 39.82% and the Drug uptake (Rattus norvegicus [6]) was 1.49%. It also gave an Activity (Rattus norvegicus [7]) of 36.21%, an Activity (Rattus norvegicus [8]) of 11.28% and an Activity (Rattus norvegicus [9]) of 2.35%. It also gave a Drug uptake (Rattus norvegicus [10]) of 0.51%, an Activity (Rattus norvegicus [11]) of 1.22% and an Activity (Rattus norvegicus [12]) of 2.7%. For the same compound, the Activity (Rattus norvegicus [13]) was “Dose-dependent effect”, the Activity (Rattus norvegicus [14]) was 5.18% and the Activity (Rattus norvegicus [15]) was 25.81%. The Activity (Rattus norvegicus [16]) was 17.27%, the Activity (Rattus norvegicus [17]) was 15.91% and the Activity (Rattus norvegicus [18]) was 0.98%. The Activity (Rattus norvegicus [19]) was 38.98%, the Activity (Rattus norvegicus [20]) was “Dose-dependent effect” and the Activity (Rattus norvegicus [21]) was 19.08%. The Activity (Rattus norvegicus [22]) was “Dose-dependent effect”, the Activity (Rattus norvegicus [23]) was 4.97% and the Activity (Rattus norvegicus [24]) was 18.25%. The Activity (Rattus norvegicus [25]) was “Dose-dependent effect”, the Activity (Rattus norvegicus [26]) was 2.3% and the Activity (Rattus norvegicus [27]) was 2.29%. The Activity (Rattus norvegicus [28]) was 10.7%, the Activity (Rattus norvegicus [29]) was 28.73% and the Activity (Rattus norvegicus [30]) was 21.8%. For the same compound, the Activity (Rattus norvegicus [31]) was “Dose-dependent effect”, the Drug uptake (Liver) was 0.69% and the Drug uptake (Liver; in the assay text read “equivalent to 250 umol” for “equivalent to 85 umol”) was 2.04%. It also gave an Activity (Rattus norvegicus [32]) of 21.63%.
